Experimental data from different studies.
Protocols differ between the studies behind these lines. Converted amounts (≈) assume the structure as drawn.

`C/C=C1/CN2CC[C@]34C(=C(C(=O)OC)[C@H]1C[C@H]23)Nc1ccccc14` has a Papp A→B of 38.1 ×10⁻⁶ cm/s (Caco-2; 10 µM, 2 h, pH 7.4).
`COc1cc(C2C3=C(COC3=O)N(CCO)c3cc4c(cc32)CCC4)cc(OC)c1OC` (centres unmarked) has an MTD of ≥ 400 mg/kg (general toxicity; female C57BL/6 mouse; intraperitoneal, single dose).
For `CC(c1cncnc1)n1c(=S)[nH]c2ccc(Cl)cc2c1=O` (centres unmarked), the Papp B→A was 38.4 ×10⁻⁶ cm/s (Caco-2; 10 µM, 90 min, pH 7.4).
`CC=CCC(C)C1OC(=O)C(C(C)C)N(C)C(=O)C(CC(C)C)N(C)C(=O)C(CC(C)C)N(C)C(=O)C(C)NC(=O)C(C)NC(=O)C(CC(C)C)N(C)C(=O)C(C(C)C)NC(=O)C(CC(C)C)N(C)C(=O)CN(C)C(=O)C(CC)NC(=O)C1NC` (centres unmarked) gave a solubility of 91 µM (≈ 109 µg/mL) (aqueous buffer; 18 h, pH 7.4).
With `C/C=C1/CN2CC[C@@]34c5cc(O)ccc5N(C)[C@]35OC[C@@]4(C(=O)OC)[C@H]1C[C@H]25` the Papp B→A was 30.9 ×10⁻⁶ cm/s (Caco-2; 10 µM, 2 h, pH 7.4).
`O=c1c2cc(Cl)c(CO)cc2[nH]c(=S)n1Cc1cncnc1` gave a Papp A→B of 14 ×10⁻⁶ cm/s (Caco-2; 10 µM, 90 min, pH 7.4).
The solubility of `CC[C@H](C)[C@H]1C(=O)N[C@H]([C@H](C)O)C(=O)NCC(=O)N[C@@H](CC(C)C)C(=O)N2CCC[C@H]2C(=O)N[C@@H](Cc2ccc(O)cc2)C(=O)N[C@H](CC(C)C)C(=O)N2CCC[C@@H]2C(=O)NCC(=O)N[C@@H](Cc2ccc(O)cc2)C(=O)N1C` is reported as 933 µM (≈ 1020 µg/mL) (aqueous buffer; 18 h, pH 7.4).
`Cl.Cn1c(=O)n(CCCCN2CCC3(CC2)OCc2ccccc23)c2ccccc21` gave a tissue/plasma ratio of 0.48 (male Sprague-Dawley rat, brain; intravenous, 10 mg/kg).
